Laboratory results as given in ChEMBL document CHEMBL1649256, “Comparison of assessment of oxygen consumption, Etest, and CLSI M38-A2 broth microdilution methods for evaluation of the susceptibility of Aspergillus fumigatus to posaconazole” (2009).
≈ marks a conversion by molar mass, not a printed value.

Key:
Format in all cases: functional
Aspergillus fumigatus [1] = experiment: Antimicrobial activity against Aspergillus fumigatus isolate 39 by CLSI M38-A2 broth microdilution method
Outline: (§1)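 CLSI M38-A2 broth microdilution with posaconazole. MIC taken as the lowest concentration with no visible growth at 48 h. C. parapsilosis ATCC 22019 and C. krusei ATCC 6258 were included as QC strains in every run.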

Aspergillus fumigatus [2] = experiment: Antimicrobial activity against Aspergillus fumigatus isolate 30 by CLSI M38-A2 broth microdilution method
Outline: (§2)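 Reference broth microdilution per CLSI M38-A2. MIC read as absence of visible growth at 48 h. C. parapsilosis ATCC 22019 and C. krusei ATCC 6258 QC strains run in each test session.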

Aspergillus fumigatus [3] = experiment: Antimicrobial activity against Aspergillus fumigatus isolate 16 after 48 hrs by Etest; conditions: isolate 16, 48 h
Outline: (§3)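 Posaconazole Etest strips placed on RPMI 1640 agar with 2% glucose, pH 7.0, and run per the strip maker's instructions. Incubation at 35°C, with the MIC read at 24 h and at 48 h.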

Aspergillus fumigatus [4] = experiment: Antimicrobial activity against Aspergillus fumigatus isolate 19 by CLSI M38-A2 broth microdilution method
Outline: (§4)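 Posaconazole broth microdilution follows CLSI M38-A2. The MIC is the lowest concentration with no visible growth at 48 h. Candida parapsilosis ATCC 22019 and Candida krusei ATCC 6258 were included as QC strains in every run.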

Aspergillus fumigatus [5] = experiment: Antimicrobial activity against Aspergillus fumigatus isolate 29 by CLSI M38-A2 broth microdilution method; outline: as §2
Aspergillus fumigatus [6] = experiment: Antimicrobial activity against Aspergillus fumigatus isolate 39 after 24 hrs by Etest; conditions: isolate 39, 24 h
Outline: (§5)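 Posaconazole Etest strips on RPMI 1640 agar with 2% glucose, pH 7.0, run per the strip maker's instructions. Incubated at 35°C. MIC read at 24 h and at 48 h, matching the time in each line.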

Aspergillus fumigatus [7] = experiment: Antimicrobial activity against Aspergillus fumigatus isolate 6 after 48 hrs by Etest; conditions: isolate 6, 48 h
Aspergillus fumigatus [8] = experiment: Antimicrobial activity against Aspergillus fumigatus isolate 25 after 24 hrs by Etest; conditions: isolate 25, 24 h
Outline: (§6)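 Etest strips on RPMI 1640 agar with 2% glucose, pH 7.0, run per manufacturer's instructions. Incubated at 35°C; MIC read at 24 h.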

Aspergillus fumigatus [9] = experiment: Antimicrobial activity against Aspergillus fumigatus isolate 4 after 48 hrs by Etest; conditions: isolate 4, 48 h; outline: as §5
Aspergillus fumigatus [10] = experiment: Antimicrobial activity against Aspergillus fumigatus isolate 48 after 48 hrs by Etest; conditions: isolate 48, 48 h
Aspergillus fumigatus [11] = experiment: Antimicrobial activity against Aspergillus fumigatus isolate 33 after 24 hrs by Etest; conditions: isolate 33, 24 h; outline: as §5
Aspergillus fumigatus [12] = experiment: Antimicrobial activity against Aspergillus fumigatus isolate 15 after 48 hrs by Etest; conditions: isolate 15, 48 h; outline: as §3
Aspergillus fumigatus [13] = experiment: Antimicrobial activity against Aspergillus fumigatus isolate 5 by oxygen consumption method
Aspergillus fumigatus [14] = experiment: Antimicrobial activity against Aspergillus fumigatus isolate 9 after 48 hrs by Etest; conditions: isolate 9, 48 h
Aspergillus fumigatus [15] = experiment: Antimicrobial activity against Aspergillus fumigatus isolate 2 after 48 hrs by Etest; conditions: isolate 2, 48 h; outline: as §3
Aspergillus fumigatus [16] = experiment: Antimicrobial activity against Aspergillus fumigatus isolate 1 by oxygen consumption method
Outline: (§7)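 Conidial suspension in RPMI 1640 broth with posaconazole at 0.25 and 2 μg/ml. Tubes agitated 12 h at 37°C in a biological oxygen monitor. Available oxygen was monitored continuously, and the MIC was assigned from the oxygen quantification.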

Aspergillus fumigatus [17] = experiment: Antimicrobial activity against Aspergillus fumigatus isolate 15 by oxygen consumption method; outline: as §7
Aspergillus fumigatus [18] = experiment: Antimicrobial activity against Aspergillus fumigatus isolate 28 after 48 hrs by Etest; conditions: isolate 28, 48 h
Outline: (§8)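 Etest strips on RPMI 1640 agar with 2% glucose, pH 7.0, run per manufacturer's instructions. Incubated at 35°C; MIC read at 48 h.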

Aspergillus fumigatus [19] = experiment: Antimicrobial activity against Aspergillus fumigatus isolate 24 by oxygen consumption method
Outline: (§9)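 Conidial suspension in RPMI 1640 broth, 1.5 ml, with two drug concentrations (0.25 and 2 μg/ml). Tubes agitated 12 h at 37°C in a biological oxygen monitor. Available oxygen monitored continuously and quantified to assign the MIC.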

Aspergillus fumigatus [20] = experiment: Antimicrobial activity against Aspergillus fumigatus isolate 25 after 48 hrs by Etest; conditions: isolate 25, 48 h; outline: as §8
Aspergillus fumigatus [21] = experiment: Antimicrobial activity against Aspergillus fumigatus isolate 20 after 48 hrs by Etest; conditions: isolate 20, 48 h; outline: as §3
Aspergillus fumigatus [22] = experiment: Antimicrobial activity against Aspergillus fumigatus isolate 20 by oxygen consumption method; outline: as §9
Aspergillus fumigatus [23] = experiment: Antimicrobial activity against Aspergillus fumigatus isolate 3 after 48 hrs by Etest; conditions: isolate 3, 48 h; outline: as §8
Aspergillus fumigatus [24] = experiment: Antimicrobial activity against Aspergillus fumigatus isolate 47 by oxygen consumption method
Aspergillus fumigatus [25] = experiment: Antimicrobial activity against Aspergillus fumigatus isolate 44 by CLSI M38-A2 broth microdilution method
Aspergillus fumigatus [26] = experiment: Antimicrobial activity against Aspergillus fumigatus isolate 5 after 48 hrs by Etest; conditions: isolate 5, 48 h
Aspergillus fumigatus [27] = experiment: Antimicrobial activity against Aspergillus fumigatus isolate 47 after 24 hrs by Etest; conditions: isolate 47, 24 h
Aspergillus fumigatus [28] = experiment: Antimicrobial activity against Aspergillus fumigatus isolate 20 by CLSI M38-A2 broth microdilution method; outline: as §2
Aspergillus fumigatus [29] = experiment: Antimicrobial activity against Aspergillus fumigatus isolate 36 after 24 hrs by Etest; conditions: isolate 36, 24 h; outline: as §5
Aspergillus fumigatus [30] = experiment: Antimicrobial activity against Aspergillus fumigatus isolate 17 after 24 hrs by Etest; conditions: isolate 17, 24 h; outline: as §3
Aspergillus fumigatus [31] = experiment: Antimicrobial activity against Aspergillus fumigatus isolate 15 by CLSI M38-A2 broth microdilution method; outline: as §4
Aspergillus fumigatus [32] = experiment: Antimicrobial activity against Aspergillus fumigatus isolate 5 after 24 hrs by Etest; conditions: isolate 5, 24 h
Aspergillus fumigatus [33] = experiment: Antimicrobial activity against Aspergillus fumigatus isolate 4 by CLSI M38-A2 broth microdilution method; outline: as §1
Aspergillus fumigatus [34] = experiment: Antimicrobial activity against Aspergillus fumigatus isolate 13 by CLSI M38-A2 broth microdilution method; outline: as §4
Aspergillus fumigatus [35] = experiment: Antimicrobial activity against Aspergillus fumigatus isolate 48 by CLSI M38-A2 broth microdilution method
Aspergillus fumigatus [36] = experiment: Antimicrobial activity against Aspergillus fumigatus isolate 16 after 24 hrs by Etest; conditions: isolate 16, 24 h; outline: as §3
Aspergillus fumigatus [37] = experiment: Antimicrobial activity against Aspergillus fumigatus isolate 50 after 48 hrs by Etest; conditions: isolate 50, 48 h
Aspergillus fumigatus [38] = experiment: Antimicrobial activity against Aspergillus fumigatus isolate 13 by oxygen consumption method; outline: as §7
Aspergillus fumigatus [39] = experiment: Antimicrobial activity against Aspergillus fumigatus isolate 31 by oxygen consumption method; outline: as §9
Aspergillus fumigatus [40] = experiment: Antimicrobial activity against Aspergillus fumigatus isolate 9 by oxygen consumption method
Aspergillus fumigatus [41] = experiment: Antimicrobial activity against Aspergillus fumigatus isolate 4 after 24 hrs by Etest; conditions: isolate 4, 24 h; outline: as §5
Aspergillus fumigatus [42] = experiment: Antimicrobial activity against Aspergillus fumigatus isolate 22 by CLSI M38-A2 broth microdilution method; outline: as §2
Aspergillus fumigatus [43] = experiment: Antimicrobial activity against Aspergillus fumigatus isolate 26 after 24 hrs by Etest; conditions: isolate 26, 24 h; outline: as §6
Aspergillus fumigatus [44] = experiment: Antimicrobial activity against Aspergillus fumigatus isolate 21 after 24 hrs by Etest; conditions: isolate 21, 24 h; outline: as §6
Aspergillus fumigatus [45] = experiment: Antimicrobial activity against Aspergillus fumigatus isolate 1 after 48 hrs by Etest; conditions: isolate 1, 48 h; outline: as §3
Aspergillus fumigatus [46] = experiment: Antimicrobial activity against Aspergillus fumigatus isolate 45 after 48 hrs by Etest; conditions: isolate 45, 48 h

`CC[C@@H]([C@H](C)O)n1ncn(-c2ccc(N3CCN(c4ccc(OC[C@@H]5CO[C@@](Cn6cncn6)(c6ccc(F)cc6F)C5)cc4)CC3)cc2)c1=O` [POSACONAZOLE] was tested, and the MIC (Aspergillus fumigatus [1]) was 0.06 µg/mL (≈ 0.0856 µM), the MIC (Aspergillus fumigatus [2]) was 0.125 µg/mL (≈ 0.178 µM) and the MIC (Aspergillus fumigatus [3]) was 0.25 µg/mL (≈ 0.357 µM). It also gave an MIC (Aspergillus fumigatus [4]) of 0.5 µg/mL (≈ 0.713 µM), an MIC (Aspergillus fumigatus [5]) of 0.125 µg/mL (≈ 0.178 µM) and an MIC (Aspergillus fumigatus [6]) of 1 µg/mL (≈ 1.43 µM). It also gave an MIC (Aspergillus fumigatus [7]) of 4 µg/mL (≈ 5.71 µM), an MIC (Aspergillus fumigatus [8]) of 0.25 µg/mL (≈ 0.357 µM) and an MIC (Aspergillus fumigatus [9]) of 0.25 µg/mL (≈ 0.357 µM). For the same compound, the MIC (Aspergillus fumigatus [10]) was ≤ 0.03 µg/mL, the MIC (Aspergillus fumigatus [11]) was 0.25 µg/mL (≈ 0.357 µM) and the MIC (Aspergillus fumigatus [12]) was 0.06 µg/mL (≈ 0.0856 µM). The MIC (Aspergillus fumigatus [13]) was ≥ 0.5 µg/mL, the MIC (Aspergillus fumigatus [14]) was 0.5 µg/mL (≈ 0.713 µM) and the MIC (Aspergillus fumigatus [15]) was 1 µg/mL (≈ 1.43 µM). For the same compound, the MIC (Aspergillus fumigatus [16]) was ≥ 0.5 µg/mL, the MIC (Aspergillus fumigatus [17]) was ≤ 0.25 µg/mL and the MIC (Aspergillus fumigatus [18]) was 0.25 µg/mL (≈ 0.357 µM). The MIC (Aspergillus fumigatus [19]) was ≤ 0.25 µg/mL, the MIC (Aspergillus fumigatus [20]) was 0.25 µg/mL (≈ 0.357 µM) and the MIC (Aspergillus fumigatus [21]) was 0.25 µg/mL (≈ 0.357 µM). The MIC (Aspergillus fumigatus [22]) was ≤ 0.25 µg/mL, the MIC (Aspergillus fumigatus [23]) was 2 µg/mL (≈ 2.85 µM) and the MIC (Aspergillus fumigatus [24]) was ≤ 0.25 µg/mL. The MIC (Aspergillus fumigatus [25]) was 0.06 µg/mL (≈ 0.0856 µM), the MIC (Aspergillus fumigatus [26]) was > 16 µg/mL and the MIC (Aspergillus fumigatus [27]) was ≤ 0.03 µg/mL. It also gave an MIC (Aspergillus fumigatus [28]) of 0.125 µg/mL (≈ 0.178 µM), an MIC (Aspergillus fumigatus [29]) of 0.06 µg/mL (≈ 0.0856 µM) and an MIC (Aspergillus fumigatus [30]) of 0.125 µg/mL (≈ 0.178 µM). The MIC (Aspergillus fumigatus [31]) was 0.06 µg/mL (≈ 0.0856 µM), the MIC (Aspergillus fumigatus [32]) was 4 µg/mL (≈ 5.71 µM) and the MIC (Aspergillus fumigatus [33]) was 0.06 µg/mL (≈ 0.0856 µM). For the same compound, the MIC (Aspergillus fumigatus [34]) was 0.125 µg/mL (≈ 0.178 µM), the MIC (Aspergillus fumigatus [35]) was 0.125 µg/mL (≈ 0.178 µM) and the MIC (Aspergillus fumigatus [36]) was 0.125 µg/mL (≈ 0.178 µM). The MIC (Aspergillus fumigatus [37]) was 0.25 µg/mL (≈ 0.357 µM), the MIC (Aspergillus fumigatus [38]) was ≥ 0.5 µg/mL and the MIC (Aspergillus fumigatus [39]) was ≤ 0.25 µg/mL. For the same compound, the MIC (Aspergillus fumigatus [40]) was ≤ 0.25 µg/mL, the MIC (Aspergillus fumigatus [41]) was 0.125 µg/mL (≈ 0.178 µM) and the MIC (Aspergillus fumigatus [42]) was 0.125 µg/mL (≈ 0.178 µM). The MIC (Aspergillus fumigatus [43]) was 0.25 µg/mL (≈ 0.357 µM), the MIC (Aspergillus fumigatus [44]) was 0.25 µg/mL (≈ 0.357 µM) and the MIC (Aspergillus fumigatus [45]) was 8 µg/mL (≈ 11.4 µM). The MIC (Aspergillus fumigatus [46]) was 0.125 µg/mL (≈ 0.178 µM).
